High-throughput results from PubChem.
An excerpt weighted towards active compounds, which were near 12% of everything screened.
Lmaj promast – reduces viability of Leishmania major promastigotes | resazurin fluorescence viability | inhibition, % at 10 µM | hit rate 9% among 200,000 | AID 1063;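 also: promastigotes grown with compound for 44 hours at 28 °C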
Wee1 degr inh – inhibitors of human Wee1 degradation | HeLa Luc-Wee1K328M stability, luciferase luminescence; 100% = proteasome inhibitor MG132 effect | reporter increase, % at 5 µM | hit rate 1.2% among 220,000;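 active = activation above the mean of all tested compounds plus 3 SD, set per screening run, cut at about 8.8% in these data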;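 also: cells exposed to compound for 20 h before luminescence read; 0% = DMSO alone and 100% = MG132 at 30 µM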
Rad51 HR inh – blocks human Rad51 in homologous recombination. inhibition, % at 10 µM. hRad51 DNA strand exchange, fluorescence dequenching. hit rate 0.085% among 200,000. Q06609;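 active = inhibition above 40% at the single screening dose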;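 also: 0% = DMSO control wells and 100% = blanks with heterologous ssDNA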
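Material: Human Rad51 nucleoprotein filaments preassembled on unlabelled ssDNA | Also added: Labelled 47-mer dsDNA for strand exchange | Dosing: Single dose, 10 µM final compound | Schedule: 30-min compound preincubation and 15-min exchange, both room temperature | Technique: Fluorescence dequenching at 485/520 nm | Measure: Percent inhibition relative to plate controls and blanks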
PKD1 kinase inh – inhibitors of human PKD1 kinase | AID 797 | PKD1 kinase fluorescence polarization assay | hit rate 0.056% among 200,000 | inhibition, % (no concentration beside the values) | Q15139
Target sequence (Q15139 whole entry, looked up): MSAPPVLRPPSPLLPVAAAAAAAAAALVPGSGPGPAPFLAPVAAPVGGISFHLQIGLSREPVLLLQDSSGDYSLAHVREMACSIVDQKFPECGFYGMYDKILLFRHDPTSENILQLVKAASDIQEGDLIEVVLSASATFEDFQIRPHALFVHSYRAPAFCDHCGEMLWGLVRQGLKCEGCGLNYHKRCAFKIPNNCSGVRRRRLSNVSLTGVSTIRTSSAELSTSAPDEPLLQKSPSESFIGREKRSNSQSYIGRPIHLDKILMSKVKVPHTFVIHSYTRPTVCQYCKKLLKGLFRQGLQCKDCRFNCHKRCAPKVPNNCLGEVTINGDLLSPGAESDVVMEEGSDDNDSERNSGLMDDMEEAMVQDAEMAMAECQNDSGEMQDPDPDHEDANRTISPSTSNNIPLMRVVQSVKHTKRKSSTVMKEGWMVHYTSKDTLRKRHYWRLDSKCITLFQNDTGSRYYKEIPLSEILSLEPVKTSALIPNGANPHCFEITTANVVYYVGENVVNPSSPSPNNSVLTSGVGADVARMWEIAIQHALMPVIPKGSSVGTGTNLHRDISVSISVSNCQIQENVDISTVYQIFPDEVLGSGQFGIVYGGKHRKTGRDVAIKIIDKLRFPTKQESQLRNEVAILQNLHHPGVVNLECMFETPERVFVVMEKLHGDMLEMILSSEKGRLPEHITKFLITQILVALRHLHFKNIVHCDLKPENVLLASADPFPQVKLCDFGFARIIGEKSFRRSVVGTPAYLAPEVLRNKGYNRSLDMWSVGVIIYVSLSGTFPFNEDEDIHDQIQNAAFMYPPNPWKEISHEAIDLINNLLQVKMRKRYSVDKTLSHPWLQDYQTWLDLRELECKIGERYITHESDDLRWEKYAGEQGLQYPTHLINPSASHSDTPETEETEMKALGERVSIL
Arbovirus anti – arbovirus infection inhibition | arbovirus infection cell-based antiviral screen | inhibition, % at 10 µM | hit rate 0.37% among 200,000; in the data active = inhibition above about 30%
CHOP inhibitor – blocks CHOP induction under ER stress. hit rate 3.8% among 220,000. CHO-K1 CHOP-promoter luciferase, tunicamycin-induced, 15-18 h. inhibition, % at 10 µM;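 active = compounds that reduced the stress-induced luciferase reporter signal by more than about 70% of percent inhibition, limit read from the data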;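 also: 0% = tunicamycin plus vehicle and 100% = wells without tunicamycin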
Numbers without * were called inactive; x = not tested or not shown. Rule as the data show it, unless noted: active = inhibition above about 50%; inactive = the rest.

SMILES	Lmaj promast	Wee1 degr inh	Rad51 HR inh	PKD1 kinase inh	Arbovirus anti	CHOP inhibitor
COC(=O)[C@@]1(Cc2ccc(F)cc2)[C@H]2c3cc(C(=O)N(C)C)n(C[C@H](O)CO)c3C[C@H]2CN1C(=O)c1ccccc1	-0.1	-1.9	0.4	-2.2	6.3	6.8
CS(=O)(=O)N1CCC(C(=O)N2CCN(C(c3ccccc3)c3ccccc3)CC2)CC1	67.0*	-2.0	5.4	-0.7	-6.3	-23.3
CCc1c(C)sc(NC(=O)CC#N)c1C#N	66.3*	-1.9	-10.4	-12.3	7.2	23.1
Cc1ccc(/C=C/C(O)=C2/C(=O)N(C)C3(C)CC2c2ccccc2O3)cc1 (stereo not drawn)	78.7*	-2.3	2.6	16.6	-25.7	-1.1
c1ccc(C(c2nnnn2C2CCCC2)N2CCN(c3ccccc3)CC2)cc1 (stereo not drawn)	14.2	-2.3	5.2	0.4	-12.5	-0.3
O=C(N/N=C/c1ccccc1OCc1ccccc1)c1cccnc1	74.7*	-0.5	-3.5	-11.9	3.2	-2.3
CCN1CCN(C(=O)c2ccc(CN(c3ccccc3)S(=O)(=O)c3ccccc3)cc2)CC1	79.9*	0.8	-7.8	-3.3	-2.4	49.3
Cc1cc(N2CCCCC2)nc(N2CCCCC2)n1	24.4	-1.9	-21.6	-2.0	8.7	-15.6
CC(C)(C)NC(=O)CSc1nc2ccccc2n1-c1ccccc1	14.5	4.6	3.8	-2.6	-0.6	71.2*
Cc1ccc2oc(/N=C(\N)NC(=O)C3CC3)nc2c1	x	9.3*	1.1	x	x	-6.8
COc1cccc(N(C(=O)c2cnccn2)C(C(=O)NC2CCCCC2)c2ccc(Cl)cc2)c1 (stereo not drawn)	-0.9	-1.8	-0.3	-9.8	-17.3	16.5
CC(NC(=O)C1CCCN1C(=O)OCc1ccccc1)c1ccccc1 (stereo not drawn)	-0.1	4.8	-4.2	1.6	4.7	6.0
N#Cc1c(-c2ccco2)nc(SCC(=O)Nc2ccc(S(N)(=O)=O)cc2)[nH]c1=O	-24.9	-0.9	x	-6.6	32.3*	9.1
CCOc1cc(CNCCCN2CCOCC2)ccc1OCC(=O)NC(C)(C)C	0.5	-1.3	-1.8	8.4	-1.1	-7.7
CCc1nc(Nc2ccccc2)c2oc3ccccc3c2n1	16.0	-2.8	-3.2	-7.9	3.1	72.1*
CCOc1ccc(Nc2cc(C)nc(-n3nc(C)cc3C)n2)cc1	90.4*	-2.5	13.2	-3.4	-1.0	x
CN(C)C(=O)Nc1ccccc1	x	-1.9	-1.7	x	x	-14.3
CN(Cc1nc(Cc2cccc(F)c2)no1)CC1CCOCC1	-1.8	5.3	-9.4	-4.3	1.2	-2.2
CCOCCCNS(=O)(=O)c1ccc(Br)cc1	1.3	-2.0	2.4	-7.6	0.0	23.1
COC(=O)c1cc(C)ccc1OCc1ccc([N+](=O)[O-])cc1	x	-0.4	-18.7	x	x	43.1
OCC1(CCOc2ccccc2)CCN(Cc2nc3ccc(F)cc3[nH]2)CC1	38.0	-2.1	11.4	0.0	55.4*	3.6
Cc1ccc(O)c(-c2cc(C(=O)Nc3cccnc3)[nH]n2)c1	x	3.5	10.6	x	x	-4.5
COc1ccccc1N1C(=O)CC(Sc2ccccc2N)C1=O (stereo not drawn)	x	0.7	10.8	x	x	-2.2
CCC(CC)NC(=O)c1cc2c(C)nn(Cc3ccccc3Cl)c2s1	20.2	-3.4	-0.8	-1.9	-5.5	46.3
COc1ccc(NC(=S)N/N=C/c2ccc(F)cc2)cc1OC	-3.1	0.3	2.8	0.8	5.9	7.8
O=[N+]([O-])c1ccc(-c2c(O)c3ccccc3c3nc4ccccc4nc23)cc1	1.6	-2.6	18.0	2.5	31.6*	60.5
CCOC(=O)C1=C(N)OC(CCl)=C(C#N)C1c1ccsc1 (stereo not drawn)	56.6*	2.9	-4.6	-1.5	3.9	-17.6
N=c1c2c(ncn1Cc1ccco1)Oc1c(ccc3ccccc13)C2c1ccccc1 (stereo not drawn)	56.7*	-4.3	8.8	5.8	-31.5	88.7*
CCN(CC)c1ncnc2c1[nH]c1ccccc12	60.1*	-1.5	0.0	0.3	1.4	30.9
Cc1ccc(C)c(OCCn2cc(/C=C(\C#N)C(=O)NCc3ccco3)c3ccccc32)c1	65.4*	0.9	-18.5	1.2	-25.3	41.4
